Measurements: ChEMBL document CHEMBL5316292 (J Med Chem, 2023)
The source made the active and inactive calls. The calls are words filed in the database; no cut-off is given here.

What was measured:
[1] = Cytotoxicity against HFF cells assessed as reduction in cell viability measured after 72 hrs by MTS assay; assay type: toxicity, cell-based; settings: human
Procedure, shortened: (§1)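 MTS viability assay run in triplicate wells. Serial dilutions in DMSO were given, with DMSO as negative control and doxorubicin as positive control, and incubated 72 h. MTS reagent was added for 2 h and absorbance read at 490 nm. % cytotoxicity = (A_medium − A_treatment)/A_medium × 100. EC50 ± SD was taken from dose-response curves of at least three independent experiments.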

VCaP [2] = assay: Antiproliferative activity against AR-positive human VCaP cells assessed as reduction in cell viability measured after 72 hrs by MTS assay; assay type: functional, cell-based
Procedure, shortened: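 VCaP cells in 96-well plates, compound serially diluted in DMSO and run in triplicate wells for 72 h. MTS reagent added for 2 h, absorbance read at 490 nm. % cytotoxicity = (A_medium − A_treatment)/A_medium × 100. EC50 and SD taken from dose-response curves, at least three independent experiments.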

[3] = Antiproliferative activity against human Androgen-resistant 22Rv1 cells assessed as reduction in cell viability measured after 72 hrs by MTS assay; assay type: functional, cell-based; settings: 22Rv1, 72 h; procedure, shortened: as §1
VCaP [4] = assay: Downregulation of BRD3 mRNA levels in human VCaP cells at 25 to 2500 nM incubated for 24 hrs by qRT-PCR analysis; assay type: functional, cell-based; settings: dose 25-2500 nM
Procedure, shortened: (§2)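 VCaP cells grown to 50% confluence, then treated with compound or DMSO (Methods state 16 h, legend states 24 h). Total RNA isolated, cDNA made from 1 µg RNA, SYBR Green qPCR run in triplicate. Expression by ΔΔCt, normalised to GAPDH. Three independent experiments, SEM.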

DU-145 = assay: Antiproliferative activity against AR-negative human DU-145 cells assessed as reduction in cell viability measured after 72 hrs by MTS assay; settings: DU-145, 72 h
LNCaP = assay: Antiproliferative activity against androgen-sensitive human LNCaP cells assessed as reduction in cell viability measured after 72 hrs by MTS assay; assay type: functional, cell-based; procedure, shortened: as §1
VCaP [5] = assay: Downregulation of BRD4 mRNA levels in human VCaP cells at 25 to 2500 nM incubated for 24 hrs by qRT-PCR analysis; assay type: functional, cell-based; settings: dose 25-2500 nM; procedure, shortened: as §2
VCaP [6] = assay: Downregulation of ERG gene levels in human VCaP cells incubated for 24 hrs by qRT-PCR analysis; assay type: functional, cell-based; settings: dose 25-2500 nM; procedure, shortened: as §2
VCaP [7] = assay: Downregulation of TMPRSS2 gene levels in human VCaP cells incubated for 24 hrs by qRT-PCR analysis; assay type: functional, cell-based; settings: dose 25-2500 nM; procedure, shortened: as §2
VCaP [8] = assay: Downregulation of PSA […] expression in human VCaP cells incubated for 24 hrs by qRT-PCR analysis; assay type: functional, cell-based; settings: dose 25-2500 nM; procedure, shortened: as §2
VCaP [9] = assay: Downregulation of BRD2 mRNA levels in human VCaP cells at 25 to 2500 nM incubated for 24 hrs by qRT-PCR analysis; assay type: functional, cell-based; settings: dose 25-2500 nM; procedure, shortened: as §2
PC-3 = assay: Antiproliferative activity against androgen-insensitive human PC-3 cells assessed as reduction in cell viability measured after 72 hrs by MTS assay; assay type: functional, cell-based; settings: PC-3, 72 h; procedure, shortened: as §1
VCaP [10] = assay: Downregulation of AR […] expression in human VCaP cells at 25 to 2500 nM incubated for 24 hrs by qRT-PCR analysis; assay type: functional, cell-based; settings: dose 25-2500 nM; procedure, shortened: as §2
[11] = molecular target: T1, Bromodomain-containing protein 4 (Homo sapiens, UniProt O60885); assay: Induction of BRD4 degradation in human MDA-MB-231 cells assessed as decrease in BET half life at 50 ug/ml incubated for 8 hrs by immunoblotting analysis; assay type: cell-based; settings: dose 50.0 µg/ml
Procedure, shortened: (§3)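 MDA-MB-231 time-course. Cells given 50 µg/mL cycloheximide plus DMSO, or 50 µg/mL cycloheximide plus 10 µM compound. RIPA lysates immunoblotted for BRD2, BRD3 and BRD4 with GAPDH as control.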

[12] = molecular target: T2, Bromodomain-containing protein 3 (Homo sapiens, UniProt Q15059); assay: Induction of BRD3 degradation in human MDA-MB-231 cells assessed as decrease in BET half life at 50 ug/ml incubated for 8 hrs by immunoblotting analysis; assay type: cell-based; settings: dose 50.0 µg/ml; procedure, shortened: as §3
Target sequence in this assay (Q15059 2-726 limits assumed): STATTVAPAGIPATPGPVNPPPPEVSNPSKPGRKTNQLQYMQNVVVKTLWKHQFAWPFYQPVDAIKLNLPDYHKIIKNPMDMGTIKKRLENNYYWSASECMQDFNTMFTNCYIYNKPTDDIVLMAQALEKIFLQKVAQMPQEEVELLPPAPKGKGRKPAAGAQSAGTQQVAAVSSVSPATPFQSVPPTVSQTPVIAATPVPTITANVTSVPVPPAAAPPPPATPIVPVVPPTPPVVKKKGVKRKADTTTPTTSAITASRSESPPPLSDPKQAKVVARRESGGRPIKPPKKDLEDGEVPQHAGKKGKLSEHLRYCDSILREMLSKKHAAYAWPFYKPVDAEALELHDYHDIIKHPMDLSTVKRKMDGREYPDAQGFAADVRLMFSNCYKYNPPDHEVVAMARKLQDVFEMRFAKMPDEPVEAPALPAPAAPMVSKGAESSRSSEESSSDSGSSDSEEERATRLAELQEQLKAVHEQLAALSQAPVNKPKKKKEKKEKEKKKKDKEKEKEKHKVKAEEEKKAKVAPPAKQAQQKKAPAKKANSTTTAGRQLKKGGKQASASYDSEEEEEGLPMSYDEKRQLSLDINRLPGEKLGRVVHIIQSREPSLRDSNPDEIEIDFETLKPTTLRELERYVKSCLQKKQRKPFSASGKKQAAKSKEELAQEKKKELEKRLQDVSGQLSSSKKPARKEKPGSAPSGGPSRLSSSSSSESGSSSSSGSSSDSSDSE

[13] = molecular target: Bromodomain-containing protein 2 (Homo sapiens, UniProt P25440); assay: Induction of BRD2 degradation in human MDA-MB-231 cells assessed as decrease in BET half life at 50 ug/ml incubated for 8 hrs by immunoblotting analysis; assay type: cell-based; settings: dose 50.0 µg/ml; procedure, shortened: as §3
[14] = molecular target: T1, Bromodomain-containing protein 4; assay: Inhibition of BRD4-BD1 (unknown origin) by fluorescence polarization assay
Procedure, shortened: (§4)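 FP competition assay using the fluorescein-labeled PCC conjugate (4 nM) as tracer. Recombinant His-tagged BRD bromodomain (20–400 nM) in 50 mM HEPES pH 7.4, 150 mM NaCl, 0.5 mM TCEP, 0.05% Tween-20. DMSO-matched serial dilutions were added and the plate incubated. Read at ex 485/em 535 nm, with G-factor zeroed on tracer alone. Triplicate data were curve-fitted, error SEM.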

[15] = molecular target: T2, Bromodomain-containing protein 3; assay: Inhibition of BRD3-BD2 (unknown origin) by fluorescence polarization assay; procedure, shortened: as §4
Target sequence in this assay (Q15059 whole entry): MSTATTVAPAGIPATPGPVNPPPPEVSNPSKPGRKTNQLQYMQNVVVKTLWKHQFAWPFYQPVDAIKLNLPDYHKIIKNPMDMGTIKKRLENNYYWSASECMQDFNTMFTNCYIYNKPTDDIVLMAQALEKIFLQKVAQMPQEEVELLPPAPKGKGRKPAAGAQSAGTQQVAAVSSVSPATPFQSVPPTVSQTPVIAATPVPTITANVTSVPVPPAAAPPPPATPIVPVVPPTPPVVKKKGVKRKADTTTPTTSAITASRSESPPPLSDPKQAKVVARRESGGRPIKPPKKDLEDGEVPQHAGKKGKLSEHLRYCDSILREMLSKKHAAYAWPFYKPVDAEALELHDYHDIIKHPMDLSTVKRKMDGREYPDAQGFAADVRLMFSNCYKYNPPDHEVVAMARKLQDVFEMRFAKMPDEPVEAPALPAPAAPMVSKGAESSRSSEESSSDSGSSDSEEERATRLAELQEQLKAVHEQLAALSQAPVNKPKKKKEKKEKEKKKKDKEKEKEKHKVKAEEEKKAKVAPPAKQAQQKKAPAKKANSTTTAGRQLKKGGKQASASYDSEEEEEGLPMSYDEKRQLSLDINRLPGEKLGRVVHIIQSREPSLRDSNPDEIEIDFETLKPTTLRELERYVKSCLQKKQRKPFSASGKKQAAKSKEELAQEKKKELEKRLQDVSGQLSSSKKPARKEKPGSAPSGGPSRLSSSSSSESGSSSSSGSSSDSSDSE

[16] = molecular target: T2, Bromodomain-containing protein 3; assay: Inhibition of BRD3-BD1 (unknown origin) by fluorescence polarization assay; procedure, shortened: as §4
Target sequence in this assay (Q15059 whole entry): as above

[17] = molecular target: T1, Bromodomain-containing protein 4; assay: Inhibition of BRD4-BD2 (unknown origin) by fluorescence polarization assay; procedure, shortened: as §4
[18] = Cytotoxicity against human WI-38 cells assessed as reduction in cell viability measured after 72 hrs by MTS assay; assay type: toxicity, cell-based; procedure, shortened: as §1
[19] = molecular target: T1, Bromodomain-containing protein 4; assay: Induction of BRD4 degradation in human PC-3 cells incubated for 16 hrs by immunoblotting analysis; assay type: cell-based
Procedure, shortened: (§5)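 MDA-MB-231 or PC-3 cells at 50% confluence in DMEM/10% FBS/pen-strep, treated 16 h with doses falling tenfold from 10 µM to 1 nM. RIPA lysates immunoblotted for BRD2, BRD3 and BRD4 with GAPDH as control. DC50 derived from band densitometry. SEM, n = 2.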

[20] = molecular target: T2, Bromodomain-containing protein 3; assay: Induction of BRD3 degradation in human PC-3 cells incubated for 16 hrs by immunoblotting analysis; assay type: cell-based; procedure, shortened: as §5
Target sequence in this assay (Q15059 2-726 limits assumed): as the sequence (Q15059 2-726 limits assumed) above

Sequence of Bromodomain-containing protein 2 (P25440 whole entry, looked up): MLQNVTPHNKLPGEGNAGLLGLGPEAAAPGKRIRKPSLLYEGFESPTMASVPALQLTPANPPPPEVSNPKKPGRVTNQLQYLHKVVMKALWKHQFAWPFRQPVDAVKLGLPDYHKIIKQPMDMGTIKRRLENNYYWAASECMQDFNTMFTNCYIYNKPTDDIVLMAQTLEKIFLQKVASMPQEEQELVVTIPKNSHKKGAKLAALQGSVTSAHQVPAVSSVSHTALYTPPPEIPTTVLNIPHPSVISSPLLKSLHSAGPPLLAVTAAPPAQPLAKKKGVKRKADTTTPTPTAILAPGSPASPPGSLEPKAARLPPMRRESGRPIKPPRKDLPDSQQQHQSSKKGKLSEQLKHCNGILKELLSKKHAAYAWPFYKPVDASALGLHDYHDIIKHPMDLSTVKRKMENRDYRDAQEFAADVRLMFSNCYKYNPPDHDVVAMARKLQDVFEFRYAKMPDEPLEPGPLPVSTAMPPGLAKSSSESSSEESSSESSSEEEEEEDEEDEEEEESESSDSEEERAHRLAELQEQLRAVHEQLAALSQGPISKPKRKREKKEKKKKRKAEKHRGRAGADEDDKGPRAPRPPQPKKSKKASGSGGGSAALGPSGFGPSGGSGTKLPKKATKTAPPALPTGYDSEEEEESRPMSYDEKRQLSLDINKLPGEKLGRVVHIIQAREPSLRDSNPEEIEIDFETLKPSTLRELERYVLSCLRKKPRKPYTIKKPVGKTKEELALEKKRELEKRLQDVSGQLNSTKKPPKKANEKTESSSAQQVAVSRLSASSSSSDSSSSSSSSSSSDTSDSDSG

Cc1sc2c(c1C)C(c1ccc(Cl)cc1)=N[C@@H](CC(=O)OC(C)(C)C)c1nnc(C)n1-2
EC50 at 72 h [1]: > 2000 nM | EC50 (VCaP [2]): 160 nM | EC50 [3]: 230 nM | Activity (VCaP [4]): inactive | EC50 (DU-145): > 2000 nM | EC50 (LNCaP): 162 nM | Activity (VCaP [5]): inactive | Activity (VCaP [6]): Active | Activity (VCaP [7]): Active | Activity (VCaP [8]): Dose-Dependent Effect | Activity (VCaP [9]): inactive | EC50 (PC-3): > 2000 nM | Activity (VCaP [10]): inactive

C[C@H]1C[C@H]([C@](C)(O)[C@]2(O)CC[C@@]3(O)[C@@H]4C[C@H]5O[C@]56CC=CC(=O)[C@]6(C)[C@H]4CC[C@]23C)OC(=O)[C@@H]1C
EC50 at 72 h [1]: > 2000 nM | EC50 [3]: 210 nM | EC50 (LNCaP): 290 nM

C[C@@H]1C[C@@H]([C@H](O)CC2CC(=O)NC(=O)C2)C(=O)[C@@H](C)C1
Activity [11]: inactive | Activity [12]: inactive | Activity [13]: inactive

CC1=C(CO)C(=O)O[C@@H]([C@@H](C)[C@H]2CC[C@H]3[C@@H]4C[C@H]5O[C@]56[C@@H](O)C=CC(=O)[C@]6(C)[C@H]4CC[C@]23C)C1 [WITHAFERIN A]
EC50 at 72 h [1]: > 6800 nM | EC50 (LNCaP): 870 nM | IC50 [14]: > 20000 nM | IC50 [15]: > 20000 nM | IC50 [16]: > 20000 nM | EC50 (PC-3): 410 nM | IC50 [17]: > 20000 nM

CC1=C(C)C(=O)O[C@@H]([C@](C)(O)[C@]2(O)CC[C@@]3(O)[C@@H]4C[C@H]5O[C@]56CC=CC(=O)[C@]6(C)[C@H]4CC[C@]23C)C1 [WITHANOLIDE E]
EC50 at 72 h [1]: > 10000 nM | EC50 [3]: 70 nM | EC50 (LNCaP): 60 nM | IC50 [14]: 556 nM | IC50 [15]: 720 nM | IC50 [16]: 2950 nM | IC50 [17]: 1520 nM

CC(=O)OC[C@]12CC[C@H]3[C@@H](C[C@H]4O[C@]45CC=CC(=O)[C@]35C)[C@]1(O)CC[C@@]2(O)[C@@](C)(O)[C@H]1C[C@@H](C)[C@@H](C)C(=O)O1
EC50 at 72 h [1]: > 2000 nM | EC50 [3]: 1490 nM | EC50 (DU-145): > 2000 nM | EC50 (LNCaP): 1060 nM | IC50 [14]: > 20000 nM | IC50 [15]: > 20000 nM | IC50 [16]: > 20000 nM | EC50 (PC-3): 844 nM | IC50 [17]: > 20000 nM

COc1cccc2c1C(=O)c1c(O)c3c(c(O)c1C2=O)C[C@@](O)(C(=O)CO)C[C@@H]3O[C@H]1C[C@H](N)[C@H](O)[C@H](C)O1 [DOXORUBICIN]
EC50 at 72 h [1]: 150 nM | EC50 (VCaP [2]): 670 nM | EC50 [3]: 20 nM | EC50 (DU-145): 40 nM | EC50 (LNCaP): 110 nM | EC50 (PC-3): 340 nM | EC50 at 72 h [18]: 800 nM

CC(=O)OC[C@]12CC[C@H]3[C@@H](C[C@H]4O[C@]45CCCC(=O)[C@]35C)[C@]1(O)CC[C@@]2(O)[C@@](C)(O)[C@H]1CC(C)=C(C)C(=O)O1
EC50 (VCaP [2]): > 2000 nM | Activity [19]: inactive | IC50 [14]: 60 nM | IC50 [15]: 10600 nM | IC50 [16]: 235 nM | EC50 (PC-3): 1100 nM | IC50 [17]: 9140 nM | Activity [20]: inactive

CC(=O)OC[C@]12CC[C@H]3[C@@H](C[C@H]4O[C@]45CC=CC(=O)[C@]35C)[C@]1(O)CC[C@@]2(O)[C@@](C)(O)[C@H]1C[C@]2(C)O[C@]2(C)C(=O)O1
EC50 at 72 h [1]: > 2000 nM | EC50 [3]: 177 nM | EC50 (DU-145): 1470 nM | EC50 (LNCaP): 412 nM | IC50 [14]: 1930 nM | IC50 [15]: 755 nM | IC50 [16]: 2360 nM | EC50 (PC-3): 425 nM | IC50 [17]: 5630 nM
